Activity calls are given as the source filed them. No cut-off for these calls is given here.
species: Mus musculus; assay: Mouse behavior activity was determined;D= Depressant; format: functional, organism-based; conditions: not given
In short: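 Male Simonsen (ICR) fBR mice, 18-24 g, groups of three, given 3, 10, 30, 100, 300 or 1000 mg/kg ip as aqueous solution and observed for behavioral profile; deaths followed up to 7 days.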

Row | Structure (SMILES) | Mouse behavior activity
1 | COC(=O)NC1=NC(c2cccc(OC)c2)CN1C (stereo not drawn) | Depressant
2 | COC(=O)NC1=NC(c2cccc(C)c2)CN1C (stereo not drawn) | Depressant
3 | COC(=O)NC1=NC(c2cccc(OC)c2)CN1 (stereo not drawn) | Depressant
4 | COC(=O)NC1=NC(c2ccccc2-c2ccccc2)CN1 (stereo not drawn) | Depressant
5 | COC(=O)NC1=NC(c2ccccc2F)CN1 (stereo not drawn) | Depressant
6 | CCOc1ccccc1C1CN=C(NC(=O)OC)N1 (stereo not drawn) | Depressant
7 | COC(=O)NC1=NC(c2cccc(Cl)c2)CN1C (stereo not drawn) | Depressant
8 | COC(=O)NC1=NCC2c3ccccc3CCN12 (stereo not drawn) | Depressant
9 | CC(C)COC(=O)NC1=NC(c2ccccc2)CN1C (stereo not drawn) | Depressant
10 | CN(C)CCC=C1c2ccccc2COc2ccccc21 [DOXEPIN] | Depressant
11 | CCOC(=O)NC1=NC(c2ccccc2Cl)CN1C (stereo not drawn) | Depressant

species: Rattus norvegicus; assay: Inhibition of the NE [3H]Norepinephrine uptake by rat brain slices In vitro; format: functional; conditions: not given

Row | Structure (SMILES) | IC50
12 | CCOC(=O)NC1=NC(c2ccccc2Cl)CN1C (stereo not drawn) | 30 µM

species: Mus musculus; assay: Inhibition of radioactive NE [3H]norepinephrine uptake into mouse heart; format: functional; conditions: not given
In short: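 Mice dosed ip (aqueous solution) before iv [3H]NE; hearts removed 3 h after label, washed, weighed, dissolved in Protosol and counted as dpm per mg tissue. Dose-response from linear regression.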

Row | Structure (SMILES) | ED50
13 | CCOC(=O)NC1=NC(c2ccccc2Cl)CN1C (stereo not drawn) | 34 mg/kg

system: Mus musculus; assay: Reserpine hypothermia antagonism in mouse administered perorally with 5 mg/kg of reserpine 2 hour prior to test compound administration; format: functional; conditions: route oral

Row | Structure (SMILES) | Reserpine hypothermia
14 | CCOC(=O)NC1=NC(c2ccccc2Cl)CN1C (stereo not drawn) | 0.15 mg/kg

species: Mus musculus; assay: Evaluated for antagonism of reserpine induced hypothermia;I= Inactive; format: functional, organism-based; conditions: not given
In short: (§1)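 Male HLa (ICR) BR mice, 18-24 g, in groups of eight; reserpine 5 mg/kg ip given 2 h before oral test compound as aqueous solution. Rectal temperature taken hourly; 1-4-h hypothermia assessed by analysis of variance.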

Row | Structure (SMILES) | HYPO
15 | COC(=O)NC1=NC(c2cccc(OC)c2)CN1 (stereo not drawn) | inactive
16 | CCOc1ccccc1C1CN=C(NC(=O)OC)N1 (stereo not drawn) | inactive

species: Mus musculus; assay: Righting ability was determined in mice before rapid rolling (unaroused); format: functional; conditions: not given
In short: (§2)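 Male Simonsen (ICR) fBR mice, 18-24 g, groups of ten, dosed with aqueous compound. Righting ability checked before (unaroused) and after (aroused) rapid rolling in the hand; ED50 by Litchfield-Wilcoxon method.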

Row | Structure (SMILES) | Loss of righting reflex
17 | COC(=O)NC1=NC(c2cccc(OC)c2)CN1C (stereo not drawn) | 100 mg/kg
18 | COC(=O)NC1=NC(c2cccc(C)c2)CN1C (stereo not drawn) | 90 mg/kg
19 | COC(=O)NC1=NC(c2cccc(OC)c2)CN1 (stereo not drawn) | 182 mg/kg
20 | COC(=O)NC1=NC(c2ccccc2-c2ccccc2)CN1 (stereo not drawn) | 70 mg/kg
21 | COC(=O)NC1=NC(c2ccccc2F)CN1 (stereo not drawn) | 210 mg/kg
22 | CCOc1ccccc1C1CN=C(NC(=O)OC)N1 (stereo not drawn) | 155 mg/kg
23 | COC(=O)NC1=NC(c2cccc(Cl)c2)CN1C (stereo not drawn) | 200 mg/kg
24 | CC(C)COC(=O)NC1=NC(c2ccccc2)CN1C (stereo not drawn) | 41 mg/kg
25 | CN(C)CCC=C1c2ccccc2COc2ccccc21 [DOXEPIN] | 40 mg/kg
26 | CCOC(=O)NC1=NC(c2ccccc2Cl)CN1C (stereo not drawn) | 30 mg/kg

species: Mus musculus; assay: Righting ability was determined in mice […] rapid rolling (aroused); format: functional; conditions: not given; in short: as §2

Row | Structure (SMILES) | Loss of righting reflex
27 | COC(=O)NC1=NC(c2cccc(OC)c2)CN1C (stereo not drawn) | 144 mg/kg
28 | COC(=O)NC1=NC(c2cccc(C)c2)CN1C (stereo not drawn) | 149 mg/kg
29 | CC(C)COC(=O)NC1=NC(c2ccccc2)CN1C (stereo not drawn) | 76 mg/kg
30 | CN(C)CCC=C1c2ccccc2COc2ccccc21 [DOXEPIN] | 43 mg/kg
31 | CCOC(=O)NC1=NC(c2ccccc2Cl)CN1C (stereo not drawn) | 64 mg/kg

species: Mus musculus; assay: Righting ability was determined in mice after rapid rolling (aroused); format: functional; conditions: not given; in short: as §2

Row | Structure (SMILES) | Loss of righting reflex
32 | COC(=O)NC1=NC(c2cccc(OC)c2)CN1 (stereo not drawn) | 197 mg/kg
33 | COC(=O)NC1=NC(c2ccccc2F)CN1 (stereo not drawn) | 234 mg/kg
34 | CCOc1ccccc1C1CN=C(NC(=O)OC)N1 (stereo not drawn) | 125 mg/kg

system: not listed separately; assay: Lethal dose in mouse, in groups of ten; format: toxicity, organism-based; conditions: in vivo

Row | Structure (SMILES) | LD50
35 | COC(=O)NC1=NC(c2cccc(OC)c2)CN1C (stereo not drawn) | 250 mg/kg
36 | COC(=O)NC1=NC(c2cccc(C)c2)CN1C (stereo not drawn) | 475 mg/kg
37 | COC(=O)NC1=NC(c2cccc(OC)c2)CN1 (stereo not drawn) | 700 mg/kg
38 | COC(=O)NC1=NC(c2ccccc2-c2ccccc2)CN1 (stereo not drawn) | 200 mg/kg
39 | COC(=O)NC1=NC(c2ccccc2F)CN1 (stereo not drawn) | 255 mg/kg
40 | CCOc1ccccc1C1CN=C(NC(=O)OC)N1 (stereo not drawn) | 700 mg/kg
41 | COC(=O)NC1=NC(c2cccc(Cl)c2)CN1C (stereo not drawn) | 300 mg/kg
42 | COC(=O)NC1=NCC2c3ccccc3CCN12 (stereo not drawn) | 200 mg/kg
43 | CC(C)COC(=O)NC1=NC(c2ccccc2)CN1C (stereo not drawn) | 247 mg/kg
44 | CN(C)CCC=C1c2ccccc2COc2ccccc21 [DOXEPIN] | 50 mg/kg
45 | CCOC(=O)NC1=NC(c2ccccc2Cl)CN1C (stereo not drawn) | 200 mg/kg

species: Rattus norvegicus; assay: Inhibition of the 5-HT [14C]5-HT uptake by rat brain slices In vitro; format: functional; conditions: not given
In short: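 Rat cerebral cortex slices, 5 mg tissue per mL Krebs-Henseleit buffer, incubated at 37 °C with [3H]NE or [14C]5-HT; blanks at 4 °C, undosed controls. Stopped after 20 min by filtration; slice radioactivity counted; IC50 from linear regression of uptake inhibition.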

Row | Structure (SMILES) | IC50
46 | CCOC(=O)NC1=NC(c2ccccc2Cl)CN1C (stereo not drawn) | 150 µM

species: Mus musculus; assay: Compound was evaluated for maximal electroshock antagonism (MES) against mice; format: functional; conditions: not given
In short: (§3)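 Male HLa (ICR) BR mice, groups of eight to ten, dosed ip (aqueous solution) 15 min before transcorneal electroshock (50 mA, 0.2 s). End point: abolition of tonic hind-limb extension; quantal ED50 by Litchfield-Wilcoxon.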

Row | Structure (SMILES) | ED50
47 | COC(=O)NC1=NC(c2cccc(OC)c2)CN1C (stereo not drawn) | 128 mg/kg
48 | COC(=O)NC1=NC(c2cccc(C)c2)CN1C (stereo not drawn) | 89 mg/kg
49 | COC(=O)NC1=NC(c2ccccc2F)CN1 (stereo not drawn) | 54 mg/kg
50 | COC(=O)NC1=NC(c2cccc(Cl)c2)CN1C (stereo not drawn) | 100 mg/kg
51 | CC(C)COC(=O)NC1=NC(c2ccccc2)CN1C (stereo not drawn) | 70 mg/kg
52 | CN(C)CCC=C1c2ccccc2COc2ccccc21 [DOXEPIN] | 16 mg/kg
53 | CCOC(=O)NC1=NC(c2ccccc2Cl)CN1C (stereo not drawn) | 28 mg/kg

species: Mus musculus; assay: Evaluated for antagonism of reserpine induced hypothermia; format: functional; conditions: not given; in short: as §1

Row | Structure (SMILES) | HYPO
54 | COC(=O)NC1=NC(c2cccc(OC)c2)CN1C (stereo not drawn) | >20 mg/kg
55 | COC(=O)NC1=NC(c2ccccc2-c2ccccc2)CN1 (stereo not drawn) | >20 mg/kg
56 | COC(=O)NC1=NC(c2ccccc2F)CN1 (stereo not drawn) | <0.5 mg/kg
57 | CC(C)COC(=O)NC1=NC(c2ccccc2)CN1C (stereo not drawn) | >20 mg/kg
58 | CCOC(=O)NC1=NC(c2ccccc2Cl)CN1C (stereo not drawn) | <0.5 mg/kg

system: not listed separately; assay: HPLC capacity factor (k'); format: ADME; conditions: not given

Row | Structure (SMILES) | Log k'
59 | COC(=O)NC1=NC(c2cccc(OC)c2)CN1C (stereo not drawn) | 0.18
60 | COC(=O)NC1=NC(c2cccc(C)c2)CN1C (stereo not drawn) | 0.49
61 | COC(=O)NC1=NC(c2cccc(OC)c2)CN1 (stereo not drawn) | -0.07
62 | COC(=O)NC1=NC(c2ccccc2-c2ccccc2)CN1 (stereo not drawn) | 1.06
63 | CCOc1ccccc1C1CN=C(NC(=O)OC)N1 (stereo not drawn) | 0.55
64 | COC(=O)NC1=NC(c2cccc(Cl)c2)CN1C (stereo not drawn) | 0.53
65 | CC(C)COC(=O)NC1=NC(c2ccccc2)CN1C (stereo not drawn) | 1.15
66 | CCOC(=O)NC1=NC(c2ccccc2Cl)CN1C (stereo not drawn) | 0.82

species: Mus musculus; assay: Compound was evaluated for maximal electroshock antagonism (MES) against mice; Inactive; format: functional, organism-based; conditions: not given; in short: as §3

Row | Structure (SMILES) | ED50
67 | COC(=O)NC1=NC(c2cccc(OC)c2)CN1 (stereo not drawn) | inactive
68 | CCOc1ccccc1C1CN=C(NC(=O)OC)N1 (stereo not drawn) | inactive
